Assay results collected from several papers.
Values after ≈ are worked out from the molar mass of the structure shown.
Organism: Cryptococcus neoformans

| SMILES | effect on | method | strain | time | measurement | value |
| --- | --- | --- | --- | --- | --- | --- |
| O=C(CCCCCCCC[P+](c1ccccc1)(c1ccccc1)c1ccccc1)Nc1cc(O)c(O)c(O)c1.[Br-] | microbial growth | broth dilution | ATCC208821 | 24 h | MIC | 8 µg/mL |
| C[C@@H]1[C@H](O)[C@@H](C)/C=C/C=C/C=C/C=C/C=C/C=C/C=C/[C@H](O[C@@H]2O[C@H](C)[C@@H](O)[C@H](N)[C@@H]2O)C[C@@H]2O[C@](O)(C[C@@H](O)C[C@@H](O)[C@H](O)CC[C@@H](O)C[C@@H](O)CC(=O)O[C@H]1C)C[C@H](O)[C@H]2C(=O)O | microbial growth | broth dilution | ATCC90113 | – | IC50 | 0.24 µg/mL (≈ 0.26 µM) |
| C[C@@H]1[C@H](O)[C@@H](C)/C=C/C=C/C=C/C=C/C=C/C=C/C=C/[C@H](O[C@@H]2O[C@H](C)[C@@H](O)[C@H](N)[C@@H]2O)C[C@@H]2O[C@](O)(C[C@@H](O)C[C@@H](O)[C@H](O)CC[C@@H](O)C[C@@H](O)CC(=O)O[C@H]1C)C[C@H](O)[C@H]2C(=O)O | microbial growth | – | ATCC90113 | – | MIC | 0.68 µM |
| C=CCCCCCCCCCCCC(O)CC(O)CO (stereo not shown) | microbial growth | broth dilution | ATCC90113 | – | IC50 | > 200 µg/mL |
| Cc1occc(=O)c1O | microbial growth | broth dilution | – | 48 h | MIC | > 100 µM |
| C[C@@H]1[C@H](O)[C@@H](C)/C=C/C=C/C=C/C=C/C=C/C=C/C=C/[C@H](O[C@@H]2O[C@H](C)[C@@H](O)[C@H](N)[C@@H]2O)C[C@@H]2O[C@](O)(C[C@@H](O)C[C@@H](O)[C@H](O)CC[C@@H](O)C[C@@H](O)CC(=O)O[C@H]1C)C[C@H](O)[C@H]2C(=O)O | microbial growth | – | ATCC90113 | – | IC50 | 1.14 µg/mL (≈ 1.23 µM) |
| O=C(CCc1cc(O)c(O)c(O)c1)NCCCCCCCC[P+](c1ccccc1)(c1ccccc1)c1ccccc1.[Br-] | microbial growth | broth dilution | ATCC208821 | 24 h | MIC | > 32 µg/mL |
| C[C@@H]1[C@H](O)[C@@H](C)/C=C/C=C/C=C/C=C/C=C/C=C/C=C/[C@H](O[C@@H]2O[C@H](C)[C@@H](O)[C@H](N)[C@@H]2O)C[C@@H]2O[C@](O)(C[C@@H](O)C[C@@H](O)[C@H](O)CC[C@@H](O)C[C@@H](O)CC(=O)O[C@H]1C)C[C@H](O)[C@H]2C(=O)O | microbial killing | – | ATCC90113 | – | MFC | 1.5 µg/mL (≈ 1.62 µM) |
| O=C(CCCCCC[P+](c1ccccc1)(c1ccccc1)c1ccccc1)Nc1cc(O)c(O)c(O)c1.[Br-] | microbial growth | broth dilution | ATCC208821 | 24 h | MIC | 32 µg/mL |
| Cl.Oc1cccc2c1[nH]c1c(C3=CC4(O)CC/C=C\CCCCN5CCC3C3(CC6/C=C\CCCCN6C43)C5)nccc12 (single isomer, unassigned; (+)) | microbial growth | – | ATCC90113 | – | IC50 | 2.69 µg/mL |
